{"data": "Published values from different studies", "note": "Each line is one published result; the experiments were not run side by side."}
{"Structure (SMILES)": "CC(=O)N[C@@H](C)C(=O)N[C@H]1CSSC[C@@H](C(=O)O)NC(=O)[C@H](Cc2ccccc2)NC(=O)[C@@H]2CCCN2C(=O)[C@H](Cc2c[nH]c3ccccc23)NC(=O)[C@H](CC(C)C)NC(=O)[C@H](CC(C)C)NC(=O)[C@H](CC(=O)O)NC(=O)[C@H](Cc2ccccc2)NC(=O)[C@H](Cc2c[nH]cn2)NC(=O)[C@H]([C@@H](C)O)NC(=O)[C@H](Cc2ccccc2)NC1=O", "system": "male Sprague-Dawley rat, plasma", "setting": "intravenous", "half-life [min]": 1.82}
{"Structure (SMILES)": "COc1ccc2c3c1O[C@H]1C[C@@H](OC(=O)c4ccccc4)C=C[C@@]31CCN(C)C2", "system": "rat, brain", "setting": "intravenous, 5 mg/kg", "half-life [min]": 117}
{"Structure (SMILES)": "Cn1cnc(Cn2c(=O)[nH]/c(=N\\c3cc4cn(C)nc4cc3Cl)n(Cc3cc(F)c(F)cc3F)c2=O)n1", "system": "male Sprague-Dawley rat, plasma", "setting": "intravenous, 5 mg/kg", "half-life [min]": 197}
{"Structure (SMILES)": "Cc1ncc(C)n2nc(/C=C/c3nc(N4CCCC4)cc(N4CCOCC4)n3)nc12", "system": "male Sprague-Dawley rat, plasma", "setting": "intravenous, 0.1 mg/kg", "half-life [min]": 276}
{"Structure (SMILES)": "COC(=O)C(NC(=O)c1cn(CCCCCF)c2ccccc12)C(C)(C)C (stereo not drawn)", "system": "male Sprague-Dawley rat, plasma", "setting": "subcutaneous, 50 µg/kg", "half-life [min]": 414}
{"Structure (SMILES)": "[2H]C([2H])(c1cc(F)c(F)cc1F)n1c(=O)n(Cc2ncn(C)n2)c(=O)[nH]/c1=N\\c1cc2cn(C)nc2cc1Cl", "system": "male Sprague-Dawley rat, plasma", "setting": "intravenous, 5 mg/kg", "half-life [min]": 202}
{"Structure (SMILES)": "CCCCCn1cc(C(=O)Nc2cccc3ccccc23)c2ccccc21", "system": "male Long-Evans rat, plasma", "setting": "intraperitoneal, 3 mg/kg", "half-life [min]": 693}
{"Structure (SMILES)": "[2H]C([2H])([2H])n1cc2cc(Nc3nc(=O)n(Cc4ncn(C)n4)c(=O)n3Cc3cc(F)c(F)cc3F)c(Cl)cc2n1", "system": "male Sprague-Dawley rat, plasma", "setting": "intravenous, 5 mg/kg", "half-life [min]": 221}
{"Structure (SMILES)": "N=c1c2c(-c3ccccc3)c(-c3ccccc3)n(Cc3ccccc3)c2ncn1[C@H]1CC[C@H](O)CC1", "system": "male Sprague-Dawley rat, plasma", "setting": "oral, 2 mg/kg, single dose", "half-life [min]": 534}
{"Structure (SMILES)": "Cl.Cl.O=C(CCN1CCCCC1)c1ccc(-c2ccc(C(=O)CCN3CCCCC3)cc2)cc1", "system": "Sprague-Dawley rat, plasma", "setting": "oral, 50 mg/kg", "half-life [min]": 452}
{"Structure (SMILES)": "CCCC[C@@H]1NC(=O)[C@H](Cc2ccc(O)cc2)NC(=O)[C@@H]2CCCN2C(=O)[C@H](CC(=O)O)NC(=O)[C@H](C)NC(=O)[C@H](Cc2ccccc2)NC(=O)[C@@H]2CSCCC(=O)N3CN(CN(C3)C(=O)CCSC[C@H](NC(C)=O)C(=O)N[C@@H](CC(C)(C)C)C(=O)N3CCC[C@H]3C(=O)N[C@@H](CCC(=O)O)C(=O)N[C@H](CCCCNC(=O)CCc3cn(CCOCCOCCOCCN(CCOCCOCCOCCC(=O)N[C@H]4CSCCC(=O)N5CN6CN(C5)C(=O)CCSC[C@H](NC(=O)[C@@H](CC(=O)O)NC(=O)[C@H](Cc5cccc7ccccc57)NC(=O)[C@@H]5CCCN5C4=O)C(=O)N[C@@H](CCSC)C(=O)N[C@@H](CCCCNC(=N)N)C(=O)N[C@@H](CC(=O)O)C(=O)N[C@@H](Cc4c[nH]c5ccccc45)C(=O)N[C@@H](CO)C(=O)N[C@@H]([C@@H](C)O)C(=O)N4CCC[C@H]4C(=O)N4C[C@H](O)C[C@H]4C(=O)N[C@@H](Cc4c[nH]c5ccccc45)C(=O)N[C@H](C(N)=O)CSCCC6=O)CCOCCOCCOCCn4cc(CCC(=O)NCCCC[C@H]5NC(=O)[C@H](CCC(=O)O)NC(=O)[C@@H]6CCCN6C(=O)[C@H](CC(C)(C)C)NC(=O)[C@@H](NC(C)=O)CSCCC(=O)N6CN7CN(C6)C(=O)CCSC[C@H](NC(=O)[C@H](Cc6ccc(O)cc6)NC(=O)[C@@H]6CCCN6C5=O)C(=O)N[C@@H](Cc5ccccc5)C(=O)N[C@@H](C)C(=O)N[C@@H](CC(=O)O)C(=O)N5CCC[C@H]5C(=O)N[C@@H](Cc5ccc(O)cc5)C(=O)N[C@@H](CCCC)C(=O)N[C@H](C(N)=O)CSCCC7=O)nn4)nn3)C(=O)N3CCC[C@H]3C(=O)N[C@@H](Cc3ccc(O)cc3)C(=O)N2)C(=O)CCSC[C@@H](C(N)=O)NC1=O", "system": "rat, plasma", "setting": "intravenous, 2 mg/kg", "half-life [min]": 186}
{"Structure (SMILES)": "O=C([O-])C(=O)[O-].[NH-][C@@H]1CCCC[C@H]1[NH-].[Pt+4] (relative stereo)", "system": "rat, plasma", "setting": "oral, 10 mg/kg", "half-life [min]": 91.7}
{"Structure (SMILES)": "CCN1CC2(CCN(CCc3cc(F)ccc3F)CC2)O[C@H](C)C1=O", "system": "Wistar rat, plasma", "setting": "intraperitoneal, 3 mg/kg, single dose", "half-life [min]": 20}
{"Structure (SMILES)": "CCCC[C@@H]1NC(=O)[C@H](Cc2ccc(O)cc2)NC(=O)[C@@H]2CCCN2C(=O)[C@H](CC(=O)O)NC(=O)[C@H](C)NC(=O)[C@H](Cc2ccccc2)NC(=O)[C@@H]2CSCCC(=O)N3CN(CN(C3)C(=O)CCSC[C@H](NC(C)=O)C(=O)N[C@@H](CC(C)(C)C)C(=O)N[C@@H](CCC(=O)O)C(=O)N[C@@H](CCC(=O)O)C(=O)N[C@H](CCCCNC(=O)CCc3cn(CCOCCOCCOCCOCCOCCC(=O)N[C@H]4CSCCC(=O)N5CN6CN(C5)C(=O)CCSC[C@H](NC(=O)[C@@H](CC(=O)O)NC(=O)[C@H](Cc5cccc7ccccc57)NC(=O)[C@@H]5CCCN5C4=O)C(=O)N[C@@H](CCSC)C(=O)N[C@@H](CCCCNC(=N)N)C(=O)N[C@@H](CC(=O)O)C(=O)N[C@@H](Cc4c[nH]c5ccccc45)C(=O)N[C@@H](CO)C(=O)N[C@@H]([C@@H](C)O)C(=O)N4CCC[C@H]4C(=O)N4C[C@H](O)C[C@H]4C(=O)N[C@@H](Cc4c[nH]c5ccccc45)C(=O)N[C@H](C(N)=O)CSCCC6=O)nn3)C(=O)N3CCC[C@H]3C(=O)N[C@@H](Cc3ccc(O)cc3)C(=O)N2)C(=O)CCSC[C@@H](C(N)=O)NC1=O", "system": "rat, plasma", "setting": "intravenous, 2 mg/kg", "half-life [min]": 102}
{"Structure (SMILES)": "O=C(Nc1cccnn1)N1CCN([C@@H]2CCOc3cc(C(F)(F)F)ccc32)CC1", "system": "male Sprague-Dawley rat, plasma", "setting": "oral, 0.3 mg/kg", "half-life [min]": 198}
